Data from paper PMC3028369 (Diabetes, 2011).
Converted amounts (≈) assume the structure as drawn.

What was measured:
[1] = Oral bioavailability in rats; format: in vivo, rat
C57BL/6 mice = assay: High-fat diet-induced elevated fasting blood glucose; format: in vivo, mouse; conditions: 10 mg/kg/day in high-fat diet for 10 weeks, 4-h fast
Outline: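 C57BL/6 mice ate a high-fat diet (55% of calories from fat) for 10 weeks, with or without test compound at 10 mg/kg/day. Blood glucose was measured after a 4-h fast, N = 5.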

Aqueous solubility = format: physicochemical
KKA^Y mice = assay: Hyperinsulinemic-euglycemic clamp in diabetic KKA^Y mice; format: in vivo, mouse; conditions: 20 mg/kg oral gavage four times at 12-h intervals
Outline: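 Insulin-resistant KKAY mice received test compound at 20 mg/kg by oral gavage four times at 12-h intervals. A jugular catheter was placed under anaesthesia 4–5 days earlier. Plasma [3H]glucose was sampled before, during and at the end. HGP was taken basally and under clamp. N = 7; two-tailed Student t test.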

mouse aortic ECs [2] = assay: IL-6 and KC production in mouse aortic ECs; format: cell-based; conditions: for effect on IL-6 production in ECs (ELISA): 16 h, 10 nmol/L CPA, 100 nmol/L CGS21680, 10 nmol/L Cl-IBMECA
Outline: (§1)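 Mouse aortic endothelial cells were exposed to the nonselective agonist NECA over a time course. IL-6 and KC were read out as mRNA by quantitative RT-PCR and as secreted protein.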

mouse aortic ECs [3] = assay: Cyclic AMP accumulation in mouse aortic ECs; format: cell-based; conditions: ECs from C57BL/6 mice
mouse aortic ECs [4] = assay: IL-6 mRNA induction in mouse aortic ECs; format: cell-based
Outline: as §1

[5] = system: C57BL/6J and adenosine receptor knockout mice; assay: NECA gavage before glucose tolerance test, fasting glucose and plasma IL-6; format: in vivo, mouse
Outline: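 Male 8-week C57BL/6J mice and congenic adenosine receptor knockouts (N = 5) received an oral bolus of vehicle or NECA (0.3 mg/kg) 35 min before an ip GTT (1.25 g/kg). Blood glucose was read by glucometer and AUC calculated. Fasting glucose was taken 35 min after gavage. Plasma IL-6 was measured 4 h after dosing.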

CCCn1c(=O)n(C2CC2)c(=O)c2[nH]c(-c3ccc(N(CC)C(=O)c4cccnc4)nc3)nc21 [ATL-801]
oral bioavailability [1]: 73% | diet-induced elevated fasting blood glucose (C57BL/6 mice): significantly reduced | aqueous solubility (Aqueous solubility): 30 µg/mL (≈ 65.3 µM) | basal HGP rate (KKA^Y mice): markedly reduced | clamp HGP rate (insulin-stimulated state) (KKA^Y mice): markedly reduced | increase in hepatic insulin action (insulin-mediated percent suppression of basal HGP) (KKA^Y mice): 30%

CCNC(=O)[C@H]1O[C@@H](n2cnc3c(N)nc(NCCc4ccc(CCC(=O)O)cc4)nc32)[C@H](O)[C@@H]1O [CGS21680]
effect on IL-6 production in ECs (ELISA) (mouse aortic ECs [2]): without effect

OC[C@H]1O[C@@H](n2cnc3c(NC4CCCC4)ncnc32)[C@H](O)[C@@H]1O [CPA]
effect on IL-6 production in ECs (ELISA) (mouse aortic ECs [2]): without effect

CNC(=O)[C@H]1O[C@@H](n2cnc3c(NCc4cccc(I)c4)nc(Cl)nc32)[C@H](O)[C@@H]1O [Cl-IB-MECA]
effect on IL-6 production in ECs (ELISA) (mouse aortic ECs [2]): without effect

Nc1nc2c(cnn2CCc2ccc(S(=O)(=O)F)cc2)c2nc(-c3ccco3)nn12 [FSPTP]
effect on NECA-induced increase in cyclic AMP (mouse aortic ECs [3]; 1 μmol/L ATL-692, 100 nmol/L FSPTP): not affected

CCCCCCOC(=O)[C@]1(O)C[C@@H]2O[C@@]1(C)n1c3ccccc3c3c4c(c5c6ccccc6n2c5c31)C(=O)NC4 [KT5720]
inhibition of IL-6 mRNA induction by NECA (mouse aortic ECs [4]; ECs, inhibitor at 1 μmol/L): significantly inhibited

CCNC(=O)[C@H]1O[C@@H](n2cnc3c(N)ncnc32)[C@H](O)[C@@H]1O [NECA, 5′-N-ethylcarboxamidoadensoine]
plasma IL-6 ([5]; C57BL/6J mice, 4 h after administration): increase in plasma IL-6 | fasting glucose levels ([5]; C57BL/6 mice, 35 min after gavage): significantly increased | glucose disposal during GTT ([5]; wild-type fasted mice, oral gavage 0.3 mg/kg 35 min before GTT): substantial delay in glucose disposal | cyclic AMP in ECs (mouse aortic ECs [3]; agonist alone): rapid increase in cyclic AMP | IL-6 mRNA in ECs (mouse aortic ECs [4]; 1 μmol/L, time course): transient increase | IL-6 production (protein) in ECs (mouse aortic ECs [2]; 1 μmol/L, time course): more sustained stimulation | production of the murine IL-8 homolog KC in ECs (mouse aortic ECs [2]; 1 μmol/L, time course): stimulates the production | EC50 (mouse aortic ECs [2]; read-out: EC50 to stimulate IL-6 production in ECs, ECs from C57BL/6 mice, 24 h): 140 nM
